Experimental findings from the EternaBench riboswitch data are described below.

This series has as its system MS2 coat protein. Nature of the series: apparent Kd, MS2 coat protein; higher = weaker binding; RNA-MaP array; FMN 200 µM where present. The procedure, abridged:
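Apparent Kd: the median of filtered binding-curve fits from single clusters. Designs were transcribed on Illumina sequencing-chip clusters by stalled E. coli RNA polymerase and titrated with SNAP-549-labelled MS2 coat protein from 0.7 or 1.5 nM, doubling to 3 µM, in 100 mM Tris-HCl pH 7.5, 80 mM KCl, 4 mM MgCl2, BSA, DTT, yeast tRNA and Tween-20. Each series ran without and then with constant ligand, and green signal was normalised to red-channel RNA signal and control-cluster median Fmax.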

The mark [1] stands for this setting: designed as: OFF switch for flavin mononucleotide, no ligand.
The mark [2] stands for this setting: ligand present: flavin mononucleotide, designed as: OFF switch for flavin mononucleotide.
The mark [3] stands for this setting: designed as: ON switch for flavin mononucleotide, no ligand.
Where [4] appears, read: ligand present: flavin mononucleotide, designed as: ON switch for flavin mononucleotide.

“GUACUGUAGUGAGGAUAUACGAGUGCGAUAGCACGGCGAUCCAUUUAUACAUGAGGAUCACCCAUGUAGAAGGCACUUCAGUAC”: the apparent Kd (commonly a dissociation constant that holds for the conditions of the assay) runs as follows: under setting [1], 6.15 nM; under setting [2], 65.6 nM.

Consider “CCAGAGAUAUGAGGAUAUCGAGUGGAAUACACUCGAGAAGGCAUGUGAAAACAUGAGGAUCACCCAUGUGAUCAAUACUCUGGA”, for which the “apparent Kd” value was 176 nM under setting [3] and 27.7 nM under setting [4].

Turning to “CGUGUGUCAGGAUAUUAGUAGUGUGUGGAUACAUAUAUUGCUGAGAAGGGACAUGAGGAUCACCCAUGUAUACG”, the “apparent Kd” value was 46.9 nM under setting [1] and 169 nM under setting [2].

Regarding “AUCGGCUCGUCAGGAUAUACGUCACUGCGUCAGCAGUGUGGUAAGAUCACAUGAGGAUCACCCAUGUAGAAGGGACGAGCUGAU”, the “apparent Kd” value under setting [1] turned out to be 13.6 nM and the “apparent Kd” value under setting [2] worked out at 268 nM.

Regarding “UGCUAGUCAGGAUAUACGUACAUGUCAUUAGACGUGAAGGGACAUGAGGAUCACCCAUGUAGAAGGGACUAGCU”, the “apparent Kd” value under setting [1] was 42.4 nM and the “apparent Kd” value under setting [2] was determined as 149 nM.

In the case of “UCAUUUCUGUAAGGAUAUAUAAACAUGACGAUACAUGAGGAUCACCCAUGUGUAGAAGGUACAAAUACAUAUAAUGCAAUGUUC”, the “apparent Kd” value amounted to 14.8 nM under setting [1] and 12.9 nM under setting [2].

Regarding “GCCAUCGCAUGAGGAUAUGGCACCGGUUCGGUGCCAGAAGGCAUGUCAAAUGACAUGAGGAUCACCCAUGUAGUUAAGAUGGCA”, the “apparent Kd” value by setting is: under setting [3], 215 nM; under setting [4], 14.7 nM.

On to “CGUAACUGCAUAGGAUAUUGUUACAUGAGGAUCACCCAUGUUUUUCGGAUUAUUUAUCUACUUAGCAAGAAGGAUGGAGUUACG”, for which the “apparent Kd” value under setting [3] amounted to 6.82 nM and the “apparent Kd” value under setting [4] was found to be 4.74 nM.

On to “GUGGUACAUGAGGAUCACCCAUGUAAGGAUAUAGUCGUCUGGUGGUCUCGGGUGGUGGCUAGAAGGUGCGUGCG”, for which the “apparent Kd” value reads like this: under setting [1], 189 nM; under setting [2], 177 nM.

On to “GUGAUGAUCGAGAAGGCCACUACAUGAGGAUCACCCAUGUCGUGGUGUAUUGGAGGAUAUCGAUCGACGUCUUAUGAGGACAUA”, for which the “apparent Kd” value is, setting by setting: under setting [1], 4.82 nM; under setting [2], 5.95 nM.

Regarding “GCGUUAGUAUCACAUGUAUUACAUGAGGAUCACCCAUGUUACUAGGAUAUGUAUUAGUAUUAUCAACAGAAGGAGUAAUAACGC”, the “apparent Kd” value was 12.5 nM under setting [1] and 17.6 nM under setting [2].

For “GGAAAACAUGAGGAUCACCCAUGUGAGGAUAUCGAUGUCCAGGGCCUGGUGCGGGACUCGAGAAGGCACUGGGA”, the “apparent Kd” value came out at 62.9 nM under setting [1] and 126 nM under setting [2].

On to “GCACGGUUUGUAGGAUAUGCAUAGCAUUGCUAUGCAGAAGGACAUGAGGAUCACCCAUGUAUGUAUUCCAUACAUUUCCCGUGC”, for which the “apparent Kd” value came out at 5.62 nM under setting [1] and 5.63 nM under setting [2].

As for “UUAACUCAUGUAGGAUAUGCAUGGCGAAGCUACGCAGAAGGACAUGAGGAUCACCCAUGUUCUAGCGUCUGGAUACAGAUGCAA”, the “apparent Kd” value by setting is: under setting [1], 56.1 nM; under setting [2], 227 nM.

As for “AUUGUGUUAGGAUAUGCUUAUGCUGGGUAGUCCAGUAUGGAGUAGAAGGGACAUGAGGAUCACCCAUGUGCUCA”, the “apparent Kd” value was 20.9 nM under setting [1] and 21.2 nM under setting [2].

As for “GCACGUAGACAGAAGGCGACAUGAGGAUCACCCAUGUUGGCUCGGGUAUGACCAAUCCGCAUGAUCGAGGAUAUGUCCGCGGGC”, the “apparent Kd” value is 265 nM under setting [1] and 19.2 nM under setting [2].

Turning to “GGCGCCCGGGCGGAGUCCCACACACAUGAGGAUCACCCAUGUAGAAGGCGCUGCCGCAAGGUCAGCGAGGAUAUACAUUAAGGA”, the “apparent Kd” value worked out at 14.8 nM under setting [1] and 45.8 nM under setting [2].

In the case of “AAAUAGUUAGGAUAUACAUGAGGAUCACCCAUGUGGACUGAUGGCGAUUAAUUUAGUGGUAGAAGGGACUCAAA”, the “apparent Kd” value reads like this: under setting [1], 43.9 nM; under setting [2], 49.9 nM.

Regarding “AAUUGACACGUAGGAUAUCGCUCUAAUUUAACACGAGAAGGACGUACAUGAGGAUCACCCAUGUUAAAUGGUGUAGAUUAGUUG”, the “apparent Kd” value reads like this: under setting [1], 30.9 nM; under setting [2], 88 nM.

For the sequence “AAAGGUACAGGAUAUGCGUGGAAAAAGUGUAUUCAAAAAAAACAUGAGGAUCACCCAUGUAGAAGGGUACCAAA”, the “apparent Kd” value stood at 81 nM under setting [1] and 269 nM under setting [2].

As to “AAGGAGUCAGGAUAUGCUGCUCGUCACUUGCGUGAUGAGUAGCAGAAGGGACAUGAGGAUCACCCAUGUAAAAA”, the “apparent Kd” value reads like this: under setting [1], 56.9 nM; under setting [2], 55.8 nM.

With “UCACGGUAUGUAGGAUAUGCAUAGCAUUGCUAUGCAGAAGGACAUGAGGAUCACCCAUGUAUGUAUUCCAUACUAUUCCCGUGU”, the “apparent Kd” value is, setting by setting: under setting [1], 6.18 nM; under setting [2], 6.09 nM.

For the sequence “UAUGUUGUUGUGAGGAUAUACUUUGUUUGGUCGUAGUAGAAGGCACAUGAGGAUCACCCAUGUAGAUUUUUGGU”, the “apparent Kd” value was determined as 19.4 nM under setting [1] and 24.8 nM under setting [2].

As for “AGUUAAUAUCGAGGAUAUAAGUCUAAGACAUGAGGAUCACCCAUGUGUGUCUUAGAAGGCGAUAUUAACAGCAUGUUACAUGCA”, the “apparent Kd” value reads like this: under setting [3], 48.3 nM; under setting [4], 8.07 nM.

Regarding “AGUUUACAUGAGGAUCACCCAUGUGAGGAUAUGGUUUCGCUGGCCGUAGCCAGUGGAACCAGAAGGCGCGUGAU”, the “apparent Kd” value is 87.6 nM under setting [1] and 164 nM under setting [2].

Regarding “AAAGCAUACCGAGGAUAUUCAUAUAAUAAAUAAACAUGAGGAUCACCCAUGUGGCGAAAGCCUAGGGAGAAGGCGGAAUGCUAA”, the “apparent Kd” value under setting [3] is 197 nM and the “apparent Kd” value under setting [4] came to 24.6 nM.

In the case of “CGGGAGAGAGGAUAUGGUGGACAUCACAUGAGGAUCACCCAUGUCUCGAGUGCUCCGUCACCAGAAGGCUCCGUUU”, the “apparent Kd” value is, setting by setting: under setting [1], 109 nM; under setting [2], 78.7 nM.

Turning to “ACAGCGUGAGGAUAUACAUGAGGAUCACCCAUGUAUGGCAGGUUAUCCUGUCGUAUGUGUAGAAGGCACGCUGU”, the “apparent Kd” value by setting is: under setting [1], 60.3 nM; under setting [2], 73.7 nM.

With “GGACGUCACAUUAACAUGAGGAUCACCCAUGUCUCUUGACAUGAGGAUAUGGAUCCUAAUUGGAUCCAGAAGGCAUGGACGUCC”, the “apparent Kd” value was 1220 nM under setting [3] and 97.2 nM under setting [4].

As for “ACAUGAGGAUCACCCAUGUACAUGGGUAUUAUUGUUUGUUACUAGGAUAUGUAUUUGAAUUUACAACAGAAGGAGUAUUAAUGU”, the “apparent Kd” value under setting [1] was found to be 1160 nM and the “apparent Kd” value under setting [2] worked out at 632 nM.

For “UUUUAACAUGAGGAUCACCCAUGUGAGGAUAUCGUUUUUUUUAUUAAUAUUAAUAAAACGAGAAGGCACAUUUU”, the “apparent Kd” value came out at 149 nM under setting [1] and 149 nM under setting [2].

As for “GCGCGGAACCUAGGAUAUCCGGCAUGGACGGGUGGUAGGUCUCCCACAUGAGGAUCACCCAUGUAGGAGAAGGAGGAUCACGGG”, the “apparent Kd” value is, setting by setting: under setting [1], 6.17 nM; under setting [2], 6.83 nM.

Regarding “UGCAGGUGAGGAUAUGCGGGCGAUUAAACAUAUAAAUGCAAGCAGAAGGCACAUGAGGAUCACCCAUGUAGUCC”, the “apparent Kd” value under setting [1] came to 26 nM and the “apparent Kd” value under setting [2] is 36.1 nM.

As to “CGAUCGUGUAGAGGAUAUGUUAAACAUGAGGAUCACCCAUGUAAGGUAGAAAUUUUUAUUAACAUACAGAAGGCUACACGAUCG”, the “apparent Kd” value is, setting by setting: under setting [1], 8.08 nM; under setting [2], 5.66 nM.

“GGGUACAUCGGAGGAUAUCCUGUAAAUACAUGAGGAUCACCCAUGUCGAUGGAGACAUCGGAGAUUGAGAAGGCCGAUGUACCG”: the “apparent Kd” value is 35 nM under setting [3] and 6.74 nM under setting [4].

Consider “UUACCUCAUGAGAAGGCGAUCAUGAAACAUGAUCGAGGAUAUCAUGUAAACAUGAGGAUCACCCAUGUAUGGGUAUUAUGGUAA”, for which the “apparent Kd” value is, setting by setting: under setting [3], 166 nM; under setting [4], 44.1 nM.
